Tests used:
[1] = test system: Rattus norvegicus; assay: Antidiabetic activity in po dosed Zucker fatty rat assessed as reduction of blood glucose level pretreated 30 mins before glucose challenge by oral glucose tolerance test; type: functional, organism-based
Summary of the method: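 Male Zucker fatty rats, 10 weeks old, fasted 24 h, with Zucker lean rats as reference. Oral dose of 0.03–1.0 mg/kg in 0.5% methylcellulose, or vehicle alone, 30 min before oral glucose at 2 g/kg. Tail blood taken at -30, 0, 10, 30, 60 and 120 min and deproteinized with perchloric acid. Glucose measured by colorimetric kit (A505–A700) in duplicate. AUC over 0–120 min; n = 4–9; Dunnett test.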

[2] = molecular target: Dipeptidyl peptidase 2 (Homo sapiens, UniProt Q9UHL4); assay: Inhibition of DPP2
[3] = molecular target: Dipeptidyl peptidase 8 (Homo sapiens, UniProt Q6V1X1); assay: Inhibition of DPP8
Sequence of Dipeptidyl peptidase 8 (Q6V1X1 whole entry): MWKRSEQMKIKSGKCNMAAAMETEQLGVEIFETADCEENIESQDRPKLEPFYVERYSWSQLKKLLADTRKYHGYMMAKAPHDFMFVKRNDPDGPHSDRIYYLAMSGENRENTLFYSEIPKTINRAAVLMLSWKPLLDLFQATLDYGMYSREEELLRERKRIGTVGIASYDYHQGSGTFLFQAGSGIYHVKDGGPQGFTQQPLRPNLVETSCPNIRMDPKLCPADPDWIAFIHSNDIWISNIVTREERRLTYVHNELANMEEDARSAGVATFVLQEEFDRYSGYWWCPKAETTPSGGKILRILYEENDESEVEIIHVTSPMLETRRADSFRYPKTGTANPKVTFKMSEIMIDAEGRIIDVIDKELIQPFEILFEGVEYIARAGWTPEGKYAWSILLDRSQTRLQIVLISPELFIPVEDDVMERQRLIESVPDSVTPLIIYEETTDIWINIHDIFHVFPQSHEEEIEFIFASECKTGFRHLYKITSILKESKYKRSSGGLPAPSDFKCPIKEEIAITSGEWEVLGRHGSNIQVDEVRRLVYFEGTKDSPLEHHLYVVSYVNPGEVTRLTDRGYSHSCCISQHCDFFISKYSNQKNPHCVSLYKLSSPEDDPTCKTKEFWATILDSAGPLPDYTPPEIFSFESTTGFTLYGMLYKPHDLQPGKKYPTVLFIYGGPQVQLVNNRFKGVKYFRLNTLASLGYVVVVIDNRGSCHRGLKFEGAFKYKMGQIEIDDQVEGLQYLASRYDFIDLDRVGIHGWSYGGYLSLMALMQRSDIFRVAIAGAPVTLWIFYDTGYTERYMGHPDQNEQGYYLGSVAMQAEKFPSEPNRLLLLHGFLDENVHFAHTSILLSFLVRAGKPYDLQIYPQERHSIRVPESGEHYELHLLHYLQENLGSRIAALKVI

[4] = molecular target: Dipeptidyl peptidase 9 (Homo sapiens, UniProt Q86TI2); assay: Inhibition of DPP9
Sequence of Dipeptidyl peptidase 9 (Q86TI2 whole entry): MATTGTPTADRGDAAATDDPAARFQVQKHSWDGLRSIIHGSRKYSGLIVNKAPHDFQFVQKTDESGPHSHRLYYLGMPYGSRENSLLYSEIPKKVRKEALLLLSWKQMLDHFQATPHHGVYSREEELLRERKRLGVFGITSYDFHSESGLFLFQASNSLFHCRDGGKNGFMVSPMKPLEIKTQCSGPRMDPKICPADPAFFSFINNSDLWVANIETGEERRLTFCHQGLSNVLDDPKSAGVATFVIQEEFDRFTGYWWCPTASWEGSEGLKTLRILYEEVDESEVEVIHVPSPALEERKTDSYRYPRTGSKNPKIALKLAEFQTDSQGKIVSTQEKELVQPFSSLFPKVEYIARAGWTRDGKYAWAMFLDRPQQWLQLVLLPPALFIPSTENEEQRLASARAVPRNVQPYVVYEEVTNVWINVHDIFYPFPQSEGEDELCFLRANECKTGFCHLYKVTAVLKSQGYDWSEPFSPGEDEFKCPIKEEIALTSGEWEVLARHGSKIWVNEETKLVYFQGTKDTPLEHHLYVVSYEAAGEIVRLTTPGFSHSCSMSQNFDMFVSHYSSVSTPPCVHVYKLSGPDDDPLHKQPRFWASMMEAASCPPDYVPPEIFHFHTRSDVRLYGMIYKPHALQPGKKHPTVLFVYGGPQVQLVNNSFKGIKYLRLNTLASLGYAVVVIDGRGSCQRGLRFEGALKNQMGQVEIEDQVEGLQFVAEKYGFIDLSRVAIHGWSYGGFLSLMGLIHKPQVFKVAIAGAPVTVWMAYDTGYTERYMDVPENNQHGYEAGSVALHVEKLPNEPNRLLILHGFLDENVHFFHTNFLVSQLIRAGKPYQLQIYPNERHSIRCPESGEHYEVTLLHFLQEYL

[5] = molecular target: T1, Prolyl endopeptidase (Homo sapiens, UniProt P48147); assay: Inhibition of prolyl oligopeptidase
T1 sequence (P48147 whole entry): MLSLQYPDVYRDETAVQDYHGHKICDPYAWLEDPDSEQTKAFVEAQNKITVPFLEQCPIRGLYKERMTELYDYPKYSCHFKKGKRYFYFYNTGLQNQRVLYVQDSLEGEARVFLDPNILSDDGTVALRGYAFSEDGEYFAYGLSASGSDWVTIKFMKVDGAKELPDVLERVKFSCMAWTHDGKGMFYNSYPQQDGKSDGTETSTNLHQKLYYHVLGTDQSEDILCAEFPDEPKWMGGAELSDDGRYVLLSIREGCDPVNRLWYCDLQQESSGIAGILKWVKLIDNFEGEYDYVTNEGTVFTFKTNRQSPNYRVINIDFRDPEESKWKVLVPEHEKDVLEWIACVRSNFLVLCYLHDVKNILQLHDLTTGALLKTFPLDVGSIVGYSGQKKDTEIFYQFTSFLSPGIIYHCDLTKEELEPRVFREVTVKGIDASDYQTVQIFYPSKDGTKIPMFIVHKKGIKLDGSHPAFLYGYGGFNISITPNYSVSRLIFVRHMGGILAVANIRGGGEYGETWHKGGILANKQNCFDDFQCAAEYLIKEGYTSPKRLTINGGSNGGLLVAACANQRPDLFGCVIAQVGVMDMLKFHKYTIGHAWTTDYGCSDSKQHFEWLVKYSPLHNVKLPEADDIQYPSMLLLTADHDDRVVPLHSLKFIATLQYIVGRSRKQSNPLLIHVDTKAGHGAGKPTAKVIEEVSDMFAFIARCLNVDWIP

[6] = molecular target: Xaa-Pro aminopeptidase 2 (Homo sapiens, UniProt O43895); assay: Inhibition of aminopeptidase P
Sequence of Xaa-Pro aminopeptidase 2 (O43895 whole entry): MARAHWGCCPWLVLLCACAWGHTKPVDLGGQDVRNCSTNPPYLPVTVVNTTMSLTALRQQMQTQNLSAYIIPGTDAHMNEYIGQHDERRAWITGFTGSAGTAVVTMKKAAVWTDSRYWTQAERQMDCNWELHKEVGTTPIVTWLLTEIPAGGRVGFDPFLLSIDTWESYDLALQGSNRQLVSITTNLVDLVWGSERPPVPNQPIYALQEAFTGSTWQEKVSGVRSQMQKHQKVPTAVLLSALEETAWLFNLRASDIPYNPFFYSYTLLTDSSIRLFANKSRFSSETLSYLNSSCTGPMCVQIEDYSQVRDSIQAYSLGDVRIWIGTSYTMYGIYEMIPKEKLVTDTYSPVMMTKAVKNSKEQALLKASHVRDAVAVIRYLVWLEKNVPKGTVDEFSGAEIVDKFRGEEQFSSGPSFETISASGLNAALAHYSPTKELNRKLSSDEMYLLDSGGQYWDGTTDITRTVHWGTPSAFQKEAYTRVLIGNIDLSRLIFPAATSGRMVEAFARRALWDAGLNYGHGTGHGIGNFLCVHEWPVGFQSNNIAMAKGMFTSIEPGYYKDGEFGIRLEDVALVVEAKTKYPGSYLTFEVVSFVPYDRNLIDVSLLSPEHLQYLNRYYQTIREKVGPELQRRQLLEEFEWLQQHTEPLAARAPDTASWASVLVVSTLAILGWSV

[7] = molecular target: T2, Muscarinic acetylcholine receptor M4 (Homo sapiens, UniProt P08173); assay: Binding affinity to muscarinic receptor 4
T2 sequence (P08173 whole entry): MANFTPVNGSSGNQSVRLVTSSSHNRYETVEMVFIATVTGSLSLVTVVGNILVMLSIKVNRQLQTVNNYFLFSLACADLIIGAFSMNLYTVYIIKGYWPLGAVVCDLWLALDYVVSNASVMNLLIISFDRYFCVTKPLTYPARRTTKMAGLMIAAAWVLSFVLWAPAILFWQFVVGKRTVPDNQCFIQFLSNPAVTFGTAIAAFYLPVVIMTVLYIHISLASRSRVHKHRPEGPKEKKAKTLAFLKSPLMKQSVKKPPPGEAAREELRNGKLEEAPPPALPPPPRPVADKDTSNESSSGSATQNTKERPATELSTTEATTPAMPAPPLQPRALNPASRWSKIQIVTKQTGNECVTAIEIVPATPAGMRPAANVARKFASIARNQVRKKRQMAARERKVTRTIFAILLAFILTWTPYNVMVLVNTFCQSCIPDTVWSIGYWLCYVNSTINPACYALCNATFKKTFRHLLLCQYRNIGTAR

[8] = molecular target: T3, Cytochrome P450 1A2 (Homo sapiens, UniProt P05177); assay: Inhibition of CYP1A2; type: ADME
T3 sequence (P05177 whole entry): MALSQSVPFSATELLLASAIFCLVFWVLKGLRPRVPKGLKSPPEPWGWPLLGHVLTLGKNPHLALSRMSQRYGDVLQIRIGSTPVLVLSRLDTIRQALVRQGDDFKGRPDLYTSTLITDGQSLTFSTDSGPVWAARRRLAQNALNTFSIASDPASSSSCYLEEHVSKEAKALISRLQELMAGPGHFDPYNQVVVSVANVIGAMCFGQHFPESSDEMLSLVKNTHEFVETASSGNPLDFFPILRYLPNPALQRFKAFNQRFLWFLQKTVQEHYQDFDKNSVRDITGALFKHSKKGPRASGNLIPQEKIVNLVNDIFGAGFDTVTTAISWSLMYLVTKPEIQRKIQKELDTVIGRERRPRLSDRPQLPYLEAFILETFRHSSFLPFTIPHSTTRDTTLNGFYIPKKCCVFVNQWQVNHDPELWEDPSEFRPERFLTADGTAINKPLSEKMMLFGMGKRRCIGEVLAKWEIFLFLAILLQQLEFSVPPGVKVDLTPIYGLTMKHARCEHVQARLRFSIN

[9] = molecular target: Cytochrome P450 3A4 (Homo sapiens, UniProt P08684); assay: Inhibition of CYP3A4; type: ADME
Sequence of Cytochrome P450 3A4 (P08684 whole entry): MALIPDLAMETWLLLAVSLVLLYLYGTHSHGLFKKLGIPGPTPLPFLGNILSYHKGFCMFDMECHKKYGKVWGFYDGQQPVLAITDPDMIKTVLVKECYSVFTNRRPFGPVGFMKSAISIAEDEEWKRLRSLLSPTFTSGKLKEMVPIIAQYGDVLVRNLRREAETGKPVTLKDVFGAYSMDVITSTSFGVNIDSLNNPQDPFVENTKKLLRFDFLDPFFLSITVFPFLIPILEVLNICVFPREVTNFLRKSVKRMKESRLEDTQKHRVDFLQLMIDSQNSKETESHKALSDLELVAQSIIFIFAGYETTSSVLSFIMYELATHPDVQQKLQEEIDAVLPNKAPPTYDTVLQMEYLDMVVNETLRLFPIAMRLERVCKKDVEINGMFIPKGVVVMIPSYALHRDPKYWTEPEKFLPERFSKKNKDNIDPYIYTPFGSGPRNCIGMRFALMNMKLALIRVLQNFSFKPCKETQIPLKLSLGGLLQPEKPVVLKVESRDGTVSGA

[10] = Volume of distribution at steady state in rat at 1 mg/kg, iv; type: ADME, organism-based; design: dose 1 mg/kg, route intravenous; conditions: in vivo, read-out: Vdss
[11] = Oral bioavailability in rat at 3 mg/kg; type: ADME, organism-based; conditions: in vivo
[12] = Half life in dog at 1 mg/kg, iv; type: ADME, organism-based, Canis lupus familiaris; design: dose 1 mg/kg, route intravenous; conditions: in vivo
[13] = Cmax in dog at 3 mg/kg, po; type: ADME, organism-based, Canis lupus familiaris; design: dose 3 mg/kg, route oral; conditions: in vivo
[14] = Oral bioavailability in dog at 3 mg/kg, po; type: ADME, organism-based, Canis lupus familiaris; conditions: in vivo
[15] = Half life in monkey at 1 mg/kg, iv; type: ADME, organism-based, Macaca mulatta; design: dose 1 mg/kg, route intravenous; conditions: rhesus monkey, in vivo
[16] = Half life in monkey at 3 mg/kg, po; type: ADME, organism-based, Macaca mulatta; design: dose 3 mg/kg, route oral; conditions: rhesus monkey, in vivo
[17] = Plasma protein binding in dog; type: ADME, cell-free, Canis lupus familiaris; conditions: read-out: PPB (converted)
[18] = Plasma protein binding in monkey; type: ADME, cell-free, Macaca mulatta; conditions: rhesus monkey, read-out: PPB (converted)
[19] = Plasma protein binding in human; type: ADME, cell-free; conditions: read-out: PPB (converted)
[20] = Cmax in Zucker fatty rat at 3 mg/kg, po after 3 hrs; type: ADME, organism-based; design: dose 3 mg/kg, route oral; conditions: in vivo
[21] = AUC in Zucker fatty rat at 3 mg/kg, po after 3 hrs; type: ADME, organism-based; design: time < 3 hr, dose 3 mg/kg, route oral; conditions: plasma
[22] = Solubility of the compound in buffered water at pH 1.2 to 6.8; type: physicochemical
Summary of the method: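 Free amine form dissolved in buffered water at pH 1.2, 5.5 and 6.8.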

[23] = Toxicity in rat assessed as organ toxicity after 2 weeks repeated dosage; type: organism-based; conditions: in vivo
Summary of the method: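 2-week repeated-dose toxicity study; rats n = 5 per sex, monkeys n = 1 per sex.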

## Cn1c(=O)c2c(cc(N3CCC[C@@](C)(N)C3)n2Cc2cc(F)ccc2C#N)n(C)c1=O
[1]
  Activity: Dose-dependent effect
[2]
  IC50: > 50 µM
[3]
  IC50: > 50 µM
[4]
  IC50: > 50 µM
[5]
  IC50: > 50 µM
[6]
  IC50: > 50 µM
[7]
  IC50: > 10 µM
[8]
  IC50: > 50 µM
[9]
  IC50: > 50 µM
[10]
  Vd: 6.5 L/kg
[11]
  bioavailability: 52%
[12]
  half-life: 3.1 h
[13]
  Cmax: 245 ng/mL
[14]
  bioavailability: 91%
[15]
  half-life: 4.8 h
[16]
  half-life: 15 h
[17]
  fraction unbound: 0.41
[18]
  fraction unbound: 0.31
[19]
  fraction unbound: 0.27
[20]
  Cmax: 309 ng/mL
[21]
  AUC at 3 h: 2170 ng·h/mL
[22]
  solubility: > 1000 µg/mL
[23]
  NOAEL at 336 h: 60 mg/kg/day

From ChEMBL document CHEMBL1817578, “2-({6-[(3R)-3-amino-3-methylpiperidine-1-yl]-1,3-dimethyl-2,4-dioxo-1,2,3,4-tetrahydro-5H-pyrrolo[3,2-d]pyrimidine-5-yl}methyl)-4-fluorobenzonitrile (DSR-12727): a potent, orally active dipeptidyl peptidase IV inhibitor without mechanism-based inactivation of CYP3A” (Bioorg Med Chem, 2011)
